Assay results collected from several papers.
Each line is one published result; the experiments were not run side by side.
Target: Serine/threonine-protein kinase TBK1 (TBK1, Homo sapiens, UniProt Q9UHD2)
Residues used in one study (Q9UHD2 1-729): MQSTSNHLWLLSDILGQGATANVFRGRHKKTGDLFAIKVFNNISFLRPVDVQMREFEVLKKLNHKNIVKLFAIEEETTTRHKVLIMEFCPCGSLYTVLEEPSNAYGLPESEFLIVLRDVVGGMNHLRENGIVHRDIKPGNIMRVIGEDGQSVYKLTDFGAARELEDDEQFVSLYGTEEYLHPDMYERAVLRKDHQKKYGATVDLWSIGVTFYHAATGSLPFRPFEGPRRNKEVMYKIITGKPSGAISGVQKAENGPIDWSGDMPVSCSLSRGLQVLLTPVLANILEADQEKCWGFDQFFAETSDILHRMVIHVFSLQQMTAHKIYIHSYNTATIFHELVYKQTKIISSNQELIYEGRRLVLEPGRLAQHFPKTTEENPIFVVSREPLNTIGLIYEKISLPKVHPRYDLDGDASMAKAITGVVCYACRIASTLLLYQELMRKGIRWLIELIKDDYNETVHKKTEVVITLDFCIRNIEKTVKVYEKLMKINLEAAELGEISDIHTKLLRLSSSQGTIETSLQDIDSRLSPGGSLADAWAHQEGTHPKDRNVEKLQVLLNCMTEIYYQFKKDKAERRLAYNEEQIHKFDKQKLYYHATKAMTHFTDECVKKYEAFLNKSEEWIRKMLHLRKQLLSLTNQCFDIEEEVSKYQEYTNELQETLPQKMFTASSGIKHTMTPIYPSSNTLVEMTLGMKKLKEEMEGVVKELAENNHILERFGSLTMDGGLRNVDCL

COc1cnc(Nc2cccc(S(N)(=O)=O)c2)nc1N1CCN(c2ccccc2)CC1
remaining binding (binding, competition with immobilised ligand; 1 µM): 61%

O=c1nc(-c2ccccn2)sc2ccccc12
remaining binding (binding, competition with immobilised ligand; 1 µM): 91%

CN(C)c1nccc(-c2cnn3ncccc23)n1
remaining binding (binding; 1 µM): 82%

Cc1cnc(Nc2ccc(C(=O)N3CCC(N4CCCC4)CC3)cc2)nc1-c1cc2ccccc2s1
remaining binding (binding, competition with immobilised ligand; 1 µM): 4.5%

O=C(O)[C@@H]1[C@@H](Cn2nnc3ccccc3c2=O)CC[C@H]1C(=O)c1ccc(OCCC2CCOCC2)cc1
remaining binding (cell-free assay, competition with immobilised ligand; 1 µM): 100%

O=C(NCCCN1CCOCC1)c1ccc(Nc2nccc(-c3cc4ccccc4s3)n2)cc1
remaining binding (binding, competition with immobilised ligand; 1 µM): 70%

O=C(NC[C@@H]1[C@H]2CN(C(=O)OCc3cc(C(F)(F)F)cc(C(F)(F)F)c3)C[C@@H]12)c1ccc2[nH]nnc2c1
remaining binding (cell-free assay, competition with immobilised ligand; 1 µM): 100%

c1cncc(-c2cccc(Nc3nccc(NC4CCCCC4)n3)c2)c1
remaining binding (binding, competition with immobilised ligand; 10 µM): 62%

c1cnn2ncc(-c3ccnc(N4CCC45COC5)n3)c2c1
remaining binding (binding; 1 µM): 41%

CS(=O)(=O)N1CCCC(NC(=O)[C@H](CCC2CCCCC2)NC(=O)c2ccc(CNC(=O)c3cnc4ccccn34)cc2)C1 (stereo partly drawn)
remaining binding (cell-free assay, competition with immobilised ligand; 0.1 µM): 75%

Cc1cnn2ncc(-c3ccnc(N(C)C)n3)c2c1
remaining binding (binding; 1 µM): 82%

CS(=O)(=O)NCC[C@H](NC(=O)c1cncc2c1cnn2-c1ccc(F)cc1)c1ccnc(S(C)(=O)=O)c1
remaining binding (cell-free assay, competition with immobilised ligand; 1 µM): 94%

Nc1ncc2c(n1)-c1c([nH]c3ccc(C#CC4CC4)cc13)CCCC2
remaining binding (binding, competition with immobilised ligand; 1 µM): 88%

O=C(Nc1c[nH]nc1C(=O)NC1CCNCC1)c1cc(F)cc(F)c1
remaining binding (binding, competition with immobilised ligand; 1 µM): 100%

COc1cccc(CNC(=O)c2nc3scc(COCc4ccc(C(=O)O)cc4)c3c(=O)[nH]2)c1
remaining binding (cell-free assay, competition with immobilised ligand; 1 µM): 94%

C[C@H]1CCN(c2nccc(-c3cnn4ncccc34)n2)C1
remaining binding (binding; 1 µM): 80%

O=C(NCCCN1CCOCC1)c1ccc(Nc2ncc(Cl)c(-c3ccc(Cl)s3)n2)cc1
remaining binding (binding, competition with immobilised ligand; 1 µM): 23%

F[C@@H]1CCN(c2nccc(-c3cnn4ncccc34)n2)C1
remaining binding (binding; 1 µM): 84%

C[C@@H](c1ccc(-n2cnc3c(N)ncnc32)cc1)N1CCc2nn(C)c(Cc3ccccc3)c2C1=O
remaining binding (binding, competition with immobilised ligand; 0.1 µM): 98%

N[C@@H]1CCN(c2nccc(-c3cnn4ncccc34)n2)C1
remaining binding (binding; 1 µM): 97%

C=CC(=O)N1CCC(C(=O)NCC(=O)N2CCN(c3nc(-c4cnc(N)nc4C(F)F)nc(N4CCOCC4)n3)CC2)CC1
remaining binding (binding, competition with immobilised ligand; 1 µM): 91%
